# Bioassay records deposited in PubChem BioAssay by several laboratories.
# Most compounds without a hit are left out; they make up all but 3.3% or so of the library.
# ROMK mod – human ROMK K+ channel modulation, primary screen | P48048 | Tet-inducible ROMK, thallium flux fluorescence; actives lie on both sides | 2% of 130,000 active | B-score at 10 µM;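 active = signal ratio slope over the read window, or its plate-corrected B-score, at least 3 SD from the plate mean, either direction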;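 also: B-score of the F/F0 ratio slope over 7 to 12 s after thallium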
# ABCG2 inh – inhibitors of human ABCG2 transporter, ABCB1 counter-screen; Q9UNQ0; IgMXP3 cells, JC-1 efflux, flow cytometry; inhibition, % at 6.6 µM; 0.1% of 190,000 active; AID 1325;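 active = inhibition above 80%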
# Target sequence (Q9UNQ0 whole entry, looked up): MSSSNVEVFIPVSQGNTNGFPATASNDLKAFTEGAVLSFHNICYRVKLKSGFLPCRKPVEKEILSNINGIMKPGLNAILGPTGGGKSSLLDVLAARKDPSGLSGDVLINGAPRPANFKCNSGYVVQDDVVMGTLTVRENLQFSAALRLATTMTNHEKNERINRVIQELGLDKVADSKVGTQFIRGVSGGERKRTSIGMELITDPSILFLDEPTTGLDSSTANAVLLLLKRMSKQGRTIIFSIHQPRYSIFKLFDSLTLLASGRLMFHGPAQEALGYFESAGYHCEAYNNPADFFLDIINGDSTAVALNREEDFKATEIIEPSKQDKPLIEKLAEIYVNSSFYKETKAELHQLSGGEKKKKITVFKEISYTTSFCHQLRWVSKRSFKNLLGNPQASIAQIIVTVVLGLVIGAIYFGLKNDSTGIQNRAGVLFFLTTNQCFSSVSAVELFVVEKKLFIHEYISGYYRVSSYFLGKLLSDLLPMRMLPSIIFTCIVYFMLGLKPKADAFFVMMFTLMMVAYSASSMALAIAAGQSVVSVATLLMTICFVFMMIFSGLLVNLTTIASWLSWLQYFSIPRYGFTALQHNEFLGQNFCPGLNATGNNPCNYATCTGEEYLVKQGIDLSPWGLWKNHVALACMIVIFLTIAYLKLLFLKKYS
#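 Measure – % inhibition of efflux relative to nicardipine and DMSO · Test system – ABCG2 IgMXP3 and barcoded ABCB1 CCRF-Adr cell mix · Control set – nicardipine as high control, DMSO as low control · Compound – one concentration, 6.6 µM final · Signal – flow cytometry of retained JC-1 fluorescence · Timing – 10 min exposure at 25 °C with rotation, no wash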
# PMI activator – increases human mannose-6-phosphate isomerase activity | purified human PMI, coupled resazurin fluorescence, 20 min; active compounds read high; 1 = vehicle control, 0 substrate-free wells | activation factor at 20 µM | 0.005% of 190,000 active | P34949;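 active = activation factor of 2 or more at 20 µM, relative to plate controls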
# ABCB1 block – blocks JC-1 efflux by human ABCB1 transporter; CCRF-Adr cells, flow cytometry; inhibition, % at 6.6 µM; 0.067% of 190,000 active; AID 1326; in the data active = inhibition above about 40%;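 also: higher value means more JC-1 retained so stronger ABCB1 efflux block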
# PMI act hi M6P – PMI (human) activation, high substrate. coupled PMI enzyme assay, resazurin fluorescence, 20 min; active compounds read high; 1 = untreated enzyme, 0 = substrate-free blank. activation factor at 20 µM. 0.34% of 190,000 active. AID 1216;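 active = activation factor of 2 or more at 20 µM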
#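 Material: human phosphomannose isomerase with PGI, G6PDH, diaphorase coupling enzymes / Reagent: Man-6-P substrate 1.0 mM / Dosing: single compound dose of 20 µM, 1% DMSO final / Incubation: enzyme reaction with compound 20 min at room temperature / Signal: resorufin fluorescence (Ex 544/Em 590 nm) from resazurin via diaphorase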
# Cl transport mod – KCC2 (human) Cl- transport modulation. 2.2% of 190,000 active. B-score of Tl+ flux slope (higher = more flux/activation; lower = inhibition) at 10 µM. KCC2 cells, thallium flux FluoZin-2 fluorescence. AID 1456;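 active = thallium flux slope and its plate-corrected score both differing from the plate sample mean at a set confidence after two filtering rounds, in either direction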;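 also: slope of fluorescence scaled to starting intensity during 10 to 20 s after thallium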
# A number is an active result; i = inactive; nt = no result shown.
SMILES,ROMK mod,ABCG2 inh,PMI activator,ABCB1 block,PMI act hi M6P,Cl transport mod
CN(C)c1ccc(/C=C/C(=O)c2c(O)c3ccccc3oc2=O)cc1,nt,nt,nt,nt,nt,i
COc1cc(CCN2C(=O)N[C@@H](c3cccc(C(F)(F)F)c3)C(C(C)=O)=C2C)cc(OC)c1OC,i,i,i,i,2,i
COc1cc(C(=O)NC2=C(C#N)CCC2)cc(OC)c1OC,nt,i,i,i,i,i
CCOC(=O)C1=C(O)C(=O)N(c2ccc(S(N)(=O)=O)cc2)C1c1ccc(Cl)cc1 (centres undefined),nt,i,i,i,i,i
CCOc1ccc(CC(=NCCc2ccccc2)C2=C(O)CC(C)(C)CC2=O)cc1OCC,i,i,i,i,i,i
COc1cccc(-n2nnnc2SCC(=O)NCCc2ccccc2)c1,nt,i,i,i,i,i
COCCCNC(=S)NCCCNc1nc2cc3c(cc2cc1C#N)OCO3,nt,i,i,i,2.1,nt
Cc1cc(C(=O)OCC(=O)Nc2cccc(S(=O)(=O)N(C)C)c2)c(C)o1,nt,nt,nt,nt,nt,i
Cc1c(NC(=S)NC(=O)c2sc3ccccc3c2Cl)cccc1C(=O)O,i,i,i,i,i,i
Cc1cccc(C(=O)NC(=S)NNC(=O)COc2ccc(Cl)cc2)c1,3.3,i,i,i,i,47
CC12CCC(C(=O)N(CSC(=S)N/N=C\c3ccccc3)C1=O)C2(C)C (centres undefined),nt,i,i,i,i,23
CC1CCC/C(=N\Nc2ccc(Cl)c(C(=O)O)c2)C1 (centres undefined),i,i,i,i,2.1,i
Cc1cc(NC(=O)CSCC(=O)N(c2ccc(F)cc2)C(C(=O)NC2CCCCC2)c2ccc(O)c(O)c2)no1 (centres undefined),i,i,i,i,i,i
COc1ccc(-c2cc(C(F)(F)F)n3nc(C(=O)Nc4c(C)n(C)n(-c5ccccc5)c4=O)cc3n2)cc1,i,i,nt,i,nt,nt
CC(=O)c1ccc(NC(=S)NNC(=O)c2ccncc2)cc1,nt,i,i,i,i,i
O=C(NNC(=O)c1cccnc1SCc1cccc([N+](=O)[O-])c1)c1ccccn1,i,i,i,i,i,6.9
Cc1ccc(S(=O)(=O)NNC(=S)NC(=O)c2ccc([N+](=O)[O-])cc2)cc1,i,i,i,i,i,i
CN(Cc1nc2ccccc2c(=O)[nH]1)Cc1nc2ccsc2c(=O)[nH]1,i,i,i,i,i,i
CC(N)=Nc1ccc([N+](=O)[O-])cc1,i,i,i,i,i,i
Nc1cccc(NP(=O)(c2ccccc2)c2ccccc2)c1,i,nt,nt,nt,nt,i
CCOCCCNC(=S)NCCCNc1nc2c(C)c(C)ccc2cc1C#N,i,i,i,i,2.1,nt
O=C(O)c1ccccc1C(=O)NNc1ccc(Cl)cc1,nt,i,i,i,2.4,nt
c1ccc2c(c1)CCCN2Cc1nnnn1CC1CCCO1 (centres undefined),nt,i,i,i,2.1,i
CCC1C/C(=C\c2cccnc2)C(=O)/C(=C/c2cccnc2)C1 (centres undefined),-4.29,i,i,i,i,i
O=C(Nc1nnc(-c2ccc(F)cc2)o1)c1cc(Cl)sc1Cl,3.2,i,i,i,i,54
SMILES,ROMK mod,ABCG2 inh,PMI activator,ABCB1 block,PMI act hi M6P,Cl transport mod
Cn1nnc(NC(=O)C(c2ccccc2)c2ccccc2)n1,nt,i,i,i,i,nt
O=C(/C=C/c1ccccc1)NNc1ccc(Cl)cc1,i,i,i,i,2.7,i
S=C(c1ccc2c(c1)OCO2)N1CCCC1,i,i,i,i,i,i
CC(C)(C)NC(=O)C(=O)NNC(=O)c1ccc(C(C)(C)C)cc1,nt,i,i,i,i,54
Cc1cc(C)c2ccc(=S)[nH]c2n1,i,i,i,i,2.5,i
CC1CCN(Cc2csc(N)n2)CC1,i,i,i,i,i,i
CCOc1ccc(NC(=S)N=Nc2c(O)[nH]c3ccccc23)cc1,1.2,i,i,i,i,4.4
CCOC(=O)c1csc(COc2ccc(OC)cc2)n1,i,nt,nt,nt,nt,i
COc1cc2c(cc1OC)CN(Cc1cc(=O)oc3cc(C)c(C)cc13)CC2,i,i,i,i,2.2,i
O=C(Nc1ccc(C(F)(F)F)cc1)N1CCN(c2ccnc3cc(Cl)ccc23)CC1,i,nt,nt,nt,nt,i
O=C1/C(=C/c2cccnc2)CC/C1=C\c1cccnc1,i,i,i,i,i,i
Cc1cc(C)c(S(C)(=O)=O)c(Oc2cccc(C(F)(F)F)c2)n1,i,i,i,i,i,i
O=C(CCc1ccc(O)cc1)N/N=C/c1coc2ccccc2c1=O,nt,nt,nt,nt,nt,i
O=C1/C(=C/c2cccnc2)CCC/C1=C\c1cccnc1,-4.58,i,i,i,i,i
COc1cc(C(=O)NC(=S)N(CCc2ccccc2)CCc2ccccc2)cc(OC)c1OC,3.3,i,i,i,i,73
O=C(NC(=S)Nc1ccccc1)c1cc(-c2ccccc2)nc2ccccc12,nt,i,i,i,i,18
O/N=C(/CN(O)/C=C1/C=CC=N1)c1cccs1,-5,i,i,i,i,i
Oc1ccccc1CNc1ccc(Br)cn1,nt,i,i,i,i,20
Clc1ccccc1-c1nnc2sc(CCc3ccccc3)nn12,i,i,i,i,i,-3.4
O=C1OCC(c2ccccc2)=C1c1ccc(S(=O)(=O)N2CCOCC2)s1,i,i,i,i,2,nt
CC(=O)Oc1ccc(OC(C)=O)c(SCCCCCN2CCOCC2)c1,nt,i,i,i,i,i
CCCCCCCn1c(=O)c(C(=O)OC)c(N)c2ccccc21,nt,nt,nt,nt,nt,i
Cc1ccc(C2c3sc(=O)[nH]c3SC3C(=O)NC(=O)C32)cc1 (centres undefined),i,i,i,i,i,-6.8
O=C(O)CCC(=O)Nc1nnc(C(F)(F)F)s1,nt,i,i,i,i,i
Cc1oc(-c2ccccc2)nc1CS(=O)CC(=O)O (centres undefined),nt,i,i,i,i,2.9
SMILES,ROMK mod,ABCG2 inh,PMI activator,ABCB1 block,PMI act hi M6P,Cl transport mod
CCN(CC)C(=O)Cn1nnc(-c2ccc(S(C)(=O)=O)cc2)n1,i,i,i,i,i,i
O=C(CN1C(=O)COc2ccc(Cl)cc21)N1CCc2ccccc21,nt,i,i,i,i,nt
CN(C)S(=O)(=O)c1cccc(NC(=S)N/N=C/c2ccc(O)c(O)c2O)c1,nt,nt,nt,nt,nt,i
COc1ccc(N(CC(=O)NCc2ccccc2)C(=O)Cn2nnc(-c3ccccc3F)n2)cc1OC,i,i,i,i,i,i
COc1cc(C(=O)NNC(=O)c2ccc(NC(C)=O)cc2)cc(OC)c1OC,i,i,i,i,i,i
CCc1ccc(S(=O)(=O)NCc2csc(-c3ccccc3)n2)s1,nt,i,i,i,i,-4.9
O=C(COc1ccccc1/C=C1\SC(=O)NC1=O)Nc1ccccc1,-3.2,i,i,i,i,-4.5
O=C(COc1ccccc1)NNC(=S)NC(=O)c1ccc(Cl)cc1Cl,nt,i,i,i,i,22
